Assays:
[1] = test system: PEDV nucleocapsid (N) protein; test: Western blot of PEDV nucleocapsid; assay type: cell-based, porcine epidemic diarrhea virus; settings: Vero cells
[2] = test system: PRRSV nucleocapsid (N) protein; test: Western blot of PRRSV nucleocapsid; assay type: cell-based, porcine reproductive and respiratory syndrome virus; settings: MARC-145 cells; for PRRSV N protein detection (western blot): 100 μM; for PRRSV N protein level (western blot), dose response: 6.25–200 μM, 36 h
PRRSV 3CLSP (nsp4) = molecular target: T1, PRRSV 3CLSP (nsp4) (Porcine reproductive and respiratory syndrome virus, UniProt A1E8J1); test: FRET assay of PRRSV 3CLSP; assay type: biochemical
T1 sequence (A1E8J1 1780-1983): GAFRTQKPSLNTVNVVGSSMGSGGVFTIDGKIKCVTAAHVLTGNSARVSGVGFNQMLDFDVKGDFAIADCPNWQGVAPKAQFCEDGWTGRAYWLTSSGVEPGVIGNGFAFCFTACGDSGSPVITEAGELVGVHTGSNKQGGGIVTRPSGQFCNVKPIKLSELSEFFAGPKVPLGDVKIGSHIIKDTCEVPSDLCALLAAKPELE

Cell viability assay = assay type: cell-based; settings: African green monkey, Vero cells
Procedure, shortened: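 Confluent Vero cells in DMEM with 10% FBS at 37 °C, 5% CO2 were exposed to test compound at 50–500 μM for 72 h, with 0.1% DMSO as control. Viability was read by CellTiter-Glo luminescence. CC50 was fitted in GraphPad Prism from triplicate experiments (±SD).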

PEDV 3CL protease (nsp5) = molecular target: T2, PEDV 3CL protease (nsp5) (Porcine epidemic diarrhea virus, UniProt P0C6Y4); test: FRET assay of PEDV 3CL protease; assay type: biochemical
T2 sequence (P0C6Y4 2998-3299 limits assumed): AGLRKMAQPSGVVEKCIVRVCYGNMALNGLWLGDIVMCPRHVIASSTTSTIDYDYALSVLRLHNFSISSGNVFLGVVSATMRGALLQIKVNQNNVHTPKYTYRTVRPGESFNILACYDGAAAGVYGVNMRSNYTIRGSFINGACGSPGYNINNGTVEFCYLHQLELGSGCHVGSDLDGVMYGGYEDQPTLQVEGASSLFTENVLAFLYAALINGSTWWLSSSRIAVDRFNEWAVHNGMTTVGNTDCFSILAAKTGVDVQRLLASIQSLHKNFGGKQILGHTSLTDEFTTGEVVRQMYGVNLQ
Procedure, shortened: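 The assay used purified PEDV nsp5 (3CL protease) at 0.25 μM final and substrate Dabcyl-YNSTLQ↓AGLRKM-E-Edans at 10 μM. Test compound (6.25–500 μM) was preincubated with enzyme for 20 min at 37 °C, then incubated with substrate for 60 min at 37 °C. Fluorescence was read at ex 340/em 485, minus a no-protease background. Inhibition % came from the 60–0 min RFU change against control, and IC50 from nonlinear regression of triplicate runs.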

in vitro = assay type: cell-based; settings: African green monkey
[3] = test system: PRRSV (HP-PRRSV WUH3 strain); test: TCID50 assay for PRRSV replication in MARC-145 cells; assay type: cell-based, porcine reproductive and respiratory syndrome virus; settings: for Inhibition of PRRSV infection: 100 μM
EAV 3CLSP (nsp4) = molecular target: T3, EAV 3CLSP (nsp4) (Equine arteritis virus, UniProt P19811); test: FRET assay of EAV 3CLSP; assay type: biochemical; settings: 1 μM substrate, 12.5-500 μM compound
T3 sequence (P19811 1065-1268 limits assumed): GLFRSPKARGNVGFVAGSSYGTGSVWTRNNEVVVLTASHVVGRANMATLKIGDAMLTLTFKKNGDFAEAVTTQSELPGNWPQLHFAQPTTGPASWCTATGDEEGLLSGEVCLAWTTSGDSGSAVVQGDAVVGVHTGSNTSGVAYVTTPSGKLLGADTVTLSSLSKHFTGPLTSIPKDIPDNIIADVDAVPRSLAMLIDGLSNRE

PEDV (FJZZ strain) = test: TCID50 assay for PEDV replication in Vero cells; assay type: cell-based, porcine epidemic diarrhea virus

| SMILES | PEDV N protein level (western blot), dose response [1] | PRRSV N protein detection (western blot) [2] | PRRSV N protein level (western blot), dose response [2] | IC50 (PRRSV 3CLSP (nsp4)) [µM] | CC50 at 72 h (Cell viability assay) [µM] | IC50 (PEDV 3CL protease (nsp5)) [µM] | CC50 (in vitro) [µM] | Inhibition of PRRSV infection [3] | PRRSV-3CLpro SI values (selectivity index) ([3]; PRRSV) | Protease activity of EAV 3CLSP (EAV 3CLSP (nsp4)) | PEDV-3CLpro SI values (selectivity index) (PEDV (FJZZ strain)) | viability at 72 h, 500 µM (in vitro) [%] | Suppression of PRRSV replication (western blot) [2] |
| --- | --- | --- | --- | --- | --- | --- | --- | --- | --- | --- | --- | --- | --- |
| Cc1ccc(C(=O)c2ccc(O)cc2O)cc1 [Compound 2, (2,4-dihydroxyphenyl) (4-methylphenyl)methanone] | decreased | no viral N protein was detectable | decreased | 144 | > 500 | 37.8 | 480 | strongly inhibited PRRSV infection |  |  |  |  |  |
| Cc1cccc(C)c1C(=O)c1ccc(O)cc1O [Compound 3, (2,4-dihydroxyphenyl)(2,6-dimethylphenyl)methanone] | decreased | no viral N protein was detectable | decreased | 116 | > 500 | 23.4 | 483 | strongly inhibited PRRSV infection | ~8.5 | inhibited | ~9.02 |  |  |
| CC1CCN(c2ncnc3ccccc23)CC1 [Compound 5, 4-(4-methylpiperidin-1-yl)quinazoline] |  |  | decreased | 173 |  |  | > 500 |  |  |  |  | > 60 |  |
| Cc1ccncc1 [Compound 4, 4-methylpyridine] |  |  |  | 148 |  | > 500 |  |  |  |  |  |  | did not substantially suppress PRRSV replication |

— paper PMC7117380 (Veterinary Microbiology, 2017)
